Measured values from ChEMBL document CHEMBL2440001, “Design and synthesis of novel 3,5-bis-N-(aryl/heteroaryl) carbamoyl-4-aryl-1,4-dihydropyridines as small molecule BACE-1 inhibitors” (Bioorg Med Chem, 2013).
Peptide text beside a SMILES is read from it. * marks the point of attachment. X1 = C[C@H](NC[C@H](C)N*)C(=O)N[C@@H](CCC(=O)O)C(=O)N[C@@H](Cc1ccccc1)C(=O)O

Key:
Cavia porcellus = species on record: Cavia porcellus; experiment: Antagonist activity at calcium channel albino guinea pig ileal longitudinal smooth muscle assessed as inhibition of KCl-induced contraction
Procedure, shortened: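 Fasted guinea-pig ileal longitudinal smooth muscle, 2 cm segments under 0.5 g resting tension, contracted with 40 mM KCl. Compounds were added cumulatively, and relaxation was expressed as percent of control. IC30 (30% relaxation) was read graphically from the curves.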

Beta-secretase 1 [1] = molecular target: T1, Beta-secretase 1 (Homo sapiens, UniProt P56817); experiment: Inhibition of recombinant human BACE-1 using SEVNLDAEFK as substrate at 50 uM after 90 mins by FRET assay
T1 sequence (P56817 whole entry): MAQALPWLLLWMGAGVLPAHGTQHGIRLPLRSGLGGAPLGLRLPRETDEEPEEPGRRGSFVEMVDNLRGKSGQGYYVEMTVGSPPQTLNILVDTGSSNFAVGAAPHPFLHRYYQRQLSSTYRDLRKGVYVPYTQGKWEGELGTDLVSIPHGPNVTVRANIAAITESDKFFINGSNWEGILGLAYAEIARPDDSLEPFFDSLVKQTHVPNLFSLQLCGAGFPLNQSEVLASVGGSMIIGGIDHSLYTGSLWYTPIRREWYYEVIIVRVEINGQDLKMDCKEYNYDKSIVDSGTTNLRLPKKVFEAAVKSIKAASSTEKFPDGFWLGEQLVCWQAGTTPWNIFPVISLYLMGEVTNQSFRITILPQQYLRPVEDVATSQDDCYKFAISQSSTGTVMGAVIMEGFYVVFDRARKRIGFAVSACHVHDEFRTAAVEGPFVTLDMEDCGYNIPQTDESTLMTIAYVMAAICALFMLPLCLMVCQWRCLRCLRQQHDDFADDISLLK

Beta-secretase 1 [2] = molecular target: T1, Beta-secretase 1; experiment: Inhibition of recombinant human BACE-1 using SEVNLDAEFK as substrate at 10 uM after 90 mins by FRET assay
Beta-secretase 1 [3] = molecular target: T1, Beta-secretase 1; experiment: Inhibition of recombinant human BACE-1 using SEVNLDAEFK as substrate after 90 mins by FRET assay

For `CC1=C(C(=O)Nc2nc(C)cs2)C(c2ccco2)C(C(=O)Nc2nc(C)cs2)=C(C)N1`, the IC15 (Cavia porcellus) was 2.26 µM, the inhibition (Beta-secretase 1 [1]) was 95.1% and the inhibition (Beta-secretase 1 [2]) was 66.4%. For the same compound, the IC50 (Beta-secretase 1 [3]) was 6.78 µM.
`CC1=C(C(=O)Nc2nc3ccccc3s2)C(c2ccccc2)C(C(=O)Nc2nc3ccccc3s2)=C(C)N1` was tested, and the inhibition (Beta-secretase 1 [2]) was 44.9%.
For `COc1ccc(C2C(C(=O)Nc3nc(C)cs3)=C(C)NC(C)=C2C(=O)Nc2nc(C)cs2)cc1`, the inhibition (Beta-secretase 1 [1]) was 86.3% and the inhibition (Beta-secretase 1 [2]) was 44.4%.
`CC(C)C[C@H](NC(=O)[C@H](CC(N)=O)NC(=O)[C@@H](NC(=O)[C@@H](N)CCC(=O)O)C(C)C)C(=O)N[C@@H](C)CN[C@@H](C)C(=O)N[C@@H](CCC(=O)O)C(=O)N[C@@H](Cc1ccccc1)C(=O)O` (H-EVNL-X1) was tested, and the IC50 (Beta-secretase 1 [3]) was 0.003 µM.
`CCOc1ccc2nc(NC(=O)C3=C(C)NC(C)=C(C(=O)Nc4nc5ccc(OCC)cc5s4)C3c3cccc([N+](=O)[O-])c3)sc2c1` was tested, and the inhibition (Beta-secretase 1 [1]) was 94% and the inhibition (Beta-secretase 1 [2]) was 49.1%.
With `COC(=O)C1=C(C)NC(C)=C(C(=O)OC)C1c1ccccc1[N+](=O)[O-]` the IC15 (Cavia porcellus) was 0.00202 µM and the IC30 (Cavia porcellus) was 0.00927 µM.
With `CC1=C(C(=O)Nc2nc3ccccc3s2)C(c2cccc([N+](=O)[O-])c2)C(C(=O)Nc2nc3ccccc3s2)=C(C)N1` the inhibition (Beta-secretase 1 [1]) was 56.2% and the inhibition (Beta-secretase 1 [2]) was 49.4%.
`CC1=C(C(=O)Nc2nc(C)cs2)C(c2ccc([N+](=O)[O-])cc2)C(C(=O)Nc2nc(C)cs2)=C(C)N1` was tested, and the IC15 (Cavia porcellus) was 4.63 µM, the inhibition (Beta-secretase 1 [1]) was 88% and the inhibition (Beta-secretase 1 [2]) was 77.2%. The IC50 (Beta-secretase 1 [3]) was 4.21 µM.
For `CC1=C(C(=O)Nc2cc(C)on2)C(c2cccc([N+](=O)[O-])c2)C(C(=O)Nc2cc(C)on2)=C(C)N1`, the inhibition (Beta-secretase 1 [2]) was 11.6%.
Compound `CC1=C(C(=O)Nc2nccs2)C(c2ccc([N+](=O)[O-])cc2)C(C(=O)Nc2nccs2)=C(C)N1` has an inhibition (Beta-secretase 1 [1]) of 46.8% and an inhibition (Beta-secretase 1 [2]) of 28.1%.
Work on `CC1=C(C(=O)Nc2nc(C)cs2)C(c2ccccc2[N+](=O)[O-])C(C(=O)Nc2nc(C)cs2)=C(C)N1` yielded an IC15 (Cavia porcellus) of 1.82 µM, an inhibition (Beta-secretase 1 [1]) of 95% and an inhibition (Beta-secretase 1 [2]) of 69.4%. It also gave an IC50 (Beta-secretase 1 [3]) of 4.66 µM.
In the case of `CC1=C(C(=O)Nc2cc(C)on2)C(c2ccccc2[N+](=O)[O-])C(C(=O)Nc2cc(C)on2)=C(C)N1`, the inhibition (Beta-secretase 1 [1]) is reported as 54% and the inhibition (Beta-secretase 1 [2]) is reported as 12.7%.
Work on `CC1=C(C(=O)Nc2nc(C)cs2)C(c2cccc([N+](=O)[O-])c2)C(C(=O)Nc2nc(C)cs2)=C(C)N1` yielded an inhibition (Beta-secretase 1 [1]) of 70.4% and an inhibition (Beta-secretase 1 [2]) of 34.8%.
With `CC1=C(C(=O)Nc2cc(C)on2)C(c2ccc([N+](=O)[O-])cc2)C(C(=O)Nc2cc(C)on2)=C(C)N1` the inhibition (Beta-secretase 1 [1]) was 43% and the inhibition (Beta-secretase 1 [2]) was 23.5%.
Work on `CC1=C(C(=O)Nc2cc(C)on2)C(c2ccc[nH]2)C(C(=O)Nc2cc(C)on2)=C(C)N1` yielded an inhibition (Beta-secretase 1 [1]) of 57.4% and an inhibition (Beta-secretase 1 [2]) of 24.1%.
With `CC1=C(C(=O)Nc2nc3ccccc3s2)C(c2ccc([N+](=O)[O-])cc2)C(C(=O)Nc2nc3ccccc3s2)=C(C)N1` the inhibition (Beta-secretase 1 [1]) was 90.8% and the inhibition (Beta-secretase 1 [2]) was 49.8%.
For `CC1=C(C(=O)Nc2nc3ccccc3s2)C(c2ccccc2[N+](=O)[O-])C(C(=O)Nc2nc3ccccc3s2)=C(C)N1`, the IC15 (Cavia porcellus) was 6.47 ×10⁻⁷ M, the inhibition (Beta-secretase 1 [1]) was 87.2% and the inhibition (Beta-secretase 1 [2]) was 65.6%. The IC50 (Beta-secretase 1 [3]) was 4.27 µM.
